Experimental findings from ChEMBL document CHEMBL3351593, “Potent nonimmunosuppressive cyclophilin inhibitors with improved pharmaceutical properties and decreased transporter inhibition” (J Med Chem, 2014) are described below.

Broadly, the IC50 is the concentration that inhibits the measured activity by half. In general, logD refers to the decadic logarithm of the distribution of all forms, ionised or not, between an organic phase and buffer at a given pH. The term EC50 denotes the concentration needed to bring the measured effect to its halfway point. For orientation: CC50 means the concentration at which the toxic effect on the cells reaches its halfway point.

A value given as a limit tells only on which side of the number the result lay.

For series [1], the target named is T1, Solute carrier organic anion transporter family member 1B1 (Homo sapiens, UniProt Q9Y6L6).
T1 sequence (Q9Y6L6 whole entry): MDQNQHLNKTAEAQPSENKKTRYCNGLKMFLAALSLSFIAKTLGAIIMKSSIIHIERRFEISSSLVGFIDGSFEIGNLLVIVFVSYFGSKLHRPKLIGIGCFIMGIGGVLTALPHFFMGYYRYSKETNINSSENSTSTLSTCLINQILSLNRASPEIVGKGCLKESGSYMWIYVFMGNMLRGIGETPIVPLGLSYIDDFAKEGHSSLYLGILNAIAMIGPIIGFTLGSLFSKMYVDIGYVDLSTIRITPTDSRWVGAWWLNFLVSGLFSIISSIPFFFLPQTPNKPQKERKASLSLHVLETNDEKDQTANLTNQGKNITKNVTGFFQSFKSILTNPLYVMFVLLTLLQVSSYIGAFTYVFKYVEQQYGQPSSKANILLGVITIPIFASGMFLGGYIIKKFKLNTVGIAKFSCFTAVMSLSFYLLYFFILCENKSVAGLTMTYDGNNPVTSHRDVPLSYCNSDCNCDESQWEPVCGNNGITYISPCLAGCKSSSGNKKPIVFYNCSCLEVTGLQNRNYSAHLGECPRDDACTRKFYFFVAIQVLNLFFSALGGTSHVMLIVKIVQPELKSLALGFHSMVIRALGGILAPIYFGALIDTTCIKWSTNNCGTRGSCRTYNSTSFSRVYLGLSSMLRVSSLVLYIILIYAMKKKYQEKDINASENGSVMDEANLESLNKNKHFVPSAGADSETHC
In words: Inhibition of OATP1B1 (unknown origin) expressed in CHO cells using 8-fluorescein-cAMP substrate by fluorescent photometry. Type of series: ADME, cell-based. The method in brief: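 CHO-OATP1B1 cells and vector control cells cultured 2 days, then washed and equilibrated 15 min in HBSS + 10 mM HEPES. Exposed 10 min to 2.5 μM 8-fluorescein-cAMP with inhibitor at 0−30 μM (up to 1% DMSO). Cells washed and lysed, uptake measured by fluorescence, and IC50 taken from the concentration-response curve.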

Series [2] has as its target T2, Cytochrome P450 2C8 (Homo sapiens, UniProt P10632).
T2 sequence (P10632 whole entry): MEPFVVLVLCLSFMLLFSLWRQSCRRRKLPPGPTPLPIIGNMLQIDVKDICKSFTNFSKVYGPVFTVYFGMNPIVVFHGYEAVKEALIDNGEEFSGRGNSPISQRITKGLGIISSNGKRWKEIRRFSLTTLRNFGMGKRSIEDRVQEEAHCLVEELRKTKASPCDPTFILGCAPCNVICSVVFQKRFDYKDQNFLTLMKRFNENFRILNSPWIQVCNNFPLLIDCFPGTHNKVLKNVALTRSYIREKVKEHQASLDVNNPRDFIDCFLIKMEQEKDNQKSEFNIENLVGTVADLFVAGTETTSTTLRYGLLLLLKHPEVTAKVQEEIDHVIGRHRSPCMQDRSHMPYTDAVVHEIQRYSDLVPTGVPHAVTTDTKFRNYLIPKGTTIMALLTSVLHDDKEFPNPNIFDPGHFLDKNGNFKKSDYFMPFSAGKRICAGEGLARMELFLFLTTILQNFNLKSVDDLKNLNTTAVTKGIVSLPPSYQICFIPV
In words: Inhibition of CYP2C8 (unknown origin). The format is ADME.

For series [3], the target named is Cytochrome P450 3A4 (Homo sapiens, UniProt P08684). The series is described as follows: Inhibition of CYP3A4 (unknown origin). The format is ADME.
The target of series [4] is Cytochrome P450 2D6 (Homo sapiens, UniProt P10635). The series is described as follows: Inhibition of CYP2D6 (unknown origin). Type of series: ADME.
The target of series [5] is Cytochrome P450 2C19 (Homo sapiens, UniProt P33261). The series is described as follows: Inhibition of […] (unknown origin). Type of series: ADME.
The nature of series [6]: Lipophilicity, log D of the compound. The format is physicochemical. Conditions: octanol/water.
Series [7] has as its system Hepatitis C virus. The series is described as follows: Antiviral activity against HCV subtype 1a in human Huh7.5 cells expressing subgenomic HCV replicons and coexpressing luciferase reporter gene. Type of series: functional, cell-based, Hepacivirus hominis. Conditions: Huh-7. The method in brief: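 Stable Huh7.5 lines carrying genotype 1a or 1b subgenomic replicons with luciferase reporter, made by RNA electroporation and G418 selection. Assay run in phenol red-free DMEM without G418, sixteen half-log compound dilutions, in triplicate. Luciferase signal read after 72 h relative to DMSO controls, giving EC50.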
(In general: Replicon systems follow genome replication, usually without infectious particles.)

The subject of series [8] is Hepatitis C virus. In words: Antiviral activity against HCV subtype 1b in human Huh7.5 cells expressing subgenomic HCV replicons and coexpressing luciferase reporter gene in presence of 40% human serum. Conditions: genotype 1b, Huh-7. Type of series: functional, cell-based, Hepacivirus hominis. The method in brief:
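Genotype 1b luciferase replicon in Huh7.5 cells with 40% human serum added to the assay medium, in phenol red-free DMEM without G418. Sixteen half-log dilutions in triplicate. Luciferase read after 72 h relative to DMSO-treated cells, giving EC50.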

Series [9] can be described thus: Cytotoxicity against human MT4 cells by CDCF probe based assay. Type of series: cell-based.
The test system of series [10] is PBMC. The series is described as follows: Cytotoxicity against PHA-stimulated human PBMC by 5-bromo-2'-deoxyuridine incorporation assay. Type of series: cell-based. The method in brief:
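Fresh PBMCs from two human donors in X-VIVO 15 medium, stimulated with PHA. Seven concentrations taken from a half-log series. Incubated 60 h at 37 °C, 5% CO2, with BrdU added for the final 12 h. Incorporation read by anti-BrdU ELISA at 450 nm. Percent inhibition against PHA-stimulated untreated cells after background subtraction, four-parameter fit giving IC50.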

The target of series [11] is T1, Solute carrier organic anion transporter family member 1B1. The series is described as follows: Inhibition of OATP1B1 (unknown origin) expressed in HEK293 cells using [3H]estradiol-17beta-glucuronide substrate. The format is ADME, cell-based. The method in brief: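 Recombinant OATP1B1 or OATP1B3 expressed in HEK293 cells, with [3H]estradiol-17β-glucuronide as substrate; IC50 determined.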

Chain of Cytochrome P450 2C19 (P33261 whole entry): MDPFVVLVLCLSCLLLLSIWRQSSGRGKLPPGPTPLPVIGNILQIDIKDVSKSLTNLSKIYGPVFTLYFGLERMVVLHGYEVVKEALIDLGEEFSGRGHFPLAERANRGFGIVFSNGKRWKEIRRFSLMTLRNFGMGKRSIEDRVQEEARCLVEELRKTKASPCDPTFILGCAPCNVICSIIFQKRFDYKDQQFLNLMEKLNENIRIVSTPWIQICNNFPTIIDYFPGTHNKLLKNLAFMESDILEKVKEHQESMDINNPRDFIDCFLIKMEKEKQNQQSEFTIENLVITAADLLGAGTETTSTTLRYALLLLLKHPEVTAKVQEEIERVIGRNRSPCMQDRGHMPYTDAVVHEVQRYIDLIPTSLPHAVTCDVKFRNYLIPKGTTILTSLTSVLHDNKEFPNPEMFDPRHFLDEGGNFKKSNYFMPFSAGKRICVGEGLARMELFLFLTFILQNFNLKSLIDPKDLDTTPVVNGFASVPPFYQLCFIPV
Chain of Cytochrome P450 3A4 (P08684 whole entry): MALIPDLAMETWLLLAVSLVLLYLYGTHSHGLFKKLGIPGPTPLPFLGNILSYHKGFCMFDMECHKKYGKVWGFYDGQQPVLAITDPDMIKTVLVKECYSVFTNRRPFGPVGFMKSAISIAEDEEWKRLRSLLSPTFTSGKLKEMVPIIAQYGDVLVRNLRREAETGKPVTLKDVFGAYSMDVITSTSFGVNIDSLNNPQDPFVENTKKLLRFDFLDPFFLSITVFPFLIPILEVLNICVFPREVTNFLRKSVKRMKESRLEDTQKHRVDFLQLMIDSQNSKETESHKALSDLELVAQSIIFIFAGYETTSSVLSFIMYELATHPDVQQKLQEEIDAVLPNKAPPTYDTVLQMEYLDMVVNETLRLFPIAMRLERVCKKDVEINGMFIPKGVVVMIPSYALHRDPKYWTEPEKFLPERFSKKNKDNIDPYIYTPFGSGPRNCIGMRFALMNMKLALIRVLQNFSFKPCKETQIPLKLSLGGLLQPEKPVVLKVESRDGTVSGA
Chain of Cytochrome P450 2D6 (P10635 whole entry): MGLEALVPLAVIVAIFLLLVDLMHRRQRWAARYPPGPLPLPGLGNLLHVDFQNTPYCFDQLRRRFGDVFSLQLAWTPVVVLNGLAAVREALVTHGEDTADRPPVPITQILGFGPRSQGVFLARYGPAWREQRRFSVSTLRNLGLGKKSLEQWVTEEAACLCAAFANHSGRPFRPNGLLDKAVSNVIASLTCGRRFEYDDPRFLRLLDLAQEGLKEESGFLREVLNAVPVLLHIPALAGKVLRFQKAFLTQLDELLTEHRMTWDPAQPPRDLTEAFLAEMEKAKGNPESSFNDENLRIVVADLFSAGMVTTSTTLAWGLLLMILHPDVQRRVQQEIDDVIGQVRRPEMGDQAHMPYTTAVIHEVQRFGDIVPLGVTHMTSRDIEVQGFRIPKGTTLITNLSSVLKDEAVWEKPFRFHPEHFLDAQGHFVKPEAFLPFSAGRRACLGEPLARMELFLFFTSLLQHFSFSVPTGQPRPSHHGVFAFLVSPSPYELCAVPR

For `C/C=C/C[C@@H](C)[C@@H](O)[C@H]1C(=O)N[C@@H](CC)C(=O)N(C)[C@H](C)C(=O)N(C)[C@@H]([C@@H](C)CN2CCN(CCOC)CC2)C(=O)N[C@@H](C(C)C)C(=O)N(C)[C@@H](CC(C)C)C(=O)N[C@@H](C)C(=O)N[C@H](C)C(=O)N(C)[C@@H](CC(C)C)C(=O)N(C)[C@@H](CC(C)C)C(=O)N(C)[C@@H](C(C)C)C(=O)N1C`, the IC50 in [1] is 6100 nM; in series [2] it was more than 40000 nM; in series [3], more than 40000 nM; in series [4] it was more than 40000 nM; in series [5], more than 40000 nM; in series [10] it was 13200 nM. This compound yielded an IC50 in series [11] of 1200 nM. Also, the logD in [6] was 3.9. Also, the EC50 amounted to 70 nM in [7] and 42 nM in series [8]. In addition, in series [9], the CC50 is more than 50000 nM.
For the compound `C/C=C/C[C@@H](C)[C@@H](O)[C@H]1C(=O)N[C@@H](CC)C(=O)N(C)[C@H](C)C(=O)N(CC)[C@@H](C(C)C)C(=O)N[C@@H](C(C)C)C(=O)N(C)[C@@H](CC(C)C)C(=O)N[C@@H](C)C(=O)N[C@H](C)C(=O)N(C)[C@@H](CC(C)C)C(=O)N(C)[C@@H](CC(C)C)C(=O)N(C)[C@@H](C(C)C)C(=O)N1C` [ALISPORIVIR], the IC50 was 800 nM in series [1], 500 nM in series [10] and 180 nM in [11]. Further, in series [6], the logD is more than 6. In addition, the EC50 is 70 nM in [7] and 116 nM in [8]. Further, the CC50 in [9] is more than 20000 nM.
